# The list is not random: actives were taken first. Their share in the collection is about 1.4%.
# core dimer inh – inhibitors of HCV core protein dimerization, primary screen, biochemical, TR-FRET, high-throughput; TR-FRET GST/Flag-core106 dimerization, 1536-well; inhibition, % at 5 µM; actives 0.33% (n = 300,000); AID 1899, 2009;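 active means inhibition above the mean of all tested compounds plus 3 SD, set per screening campaign, cut at about 45% in these data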
#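 Material: GST/Flag-tagged HCV core106 proteins. Incubation: 4 h, 22.5 °C incubation. Read-out basis: inhibition (%) from 671 over 617 nm ratio. Measured by: TR-FRET, excitation 340 nm, emission 617 and 671 nm.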
# NS3 helicase inh – inhibitors of HCV NS3 helicase, primary screen, biochemical, Cy5 molecular beacon fluorescence. Hepatitis C virus NS3 helicase. NS3 helicase DNA unwinding. inhibition, % at 10.9 µM. actives 0.56% (n = 290,000). AID 1800, 2009;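 active means inhibition above the mean of all tested compounds plus 3 SD, set per campaign, cut at about 35% in these data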;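 further: 0% = DMSO wells and 100% = thioflavine S control wells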
#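 test system = hepatitis C virus NS3 helicase domain fragment enzyme | reagent = annealed dual-labelled DNA beacon duplex, ATP-started | times = 1 h at 25 °C | detection = Cy5 fluorescence, 0 and 60 min reads | read-out basis = percent inhibition from t60/t0 fluorescence ratio | control set = DMSO and thioflavine S | replication = one well per compound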
# EBNA-1 inh – EBNA-1 DNA-binding inhibitors, primary screen, biochemical, fluorescence polarization; inhibition, % at 14.8 µM; actives 0.34% (n = 300,000); in the data active means inhibition above about 28%
# SUMO HTRF inh – inhibitors of in vitro SUMOylation cascade, primary screen, biochemical, HTRF, uHTS | actives 0.36% (n = 290,000) | inhibition, % at 35 µM | HTRF SUMOylation assay, SAE1/SAE2 + UBC9 | SUMO-conjugating enzyme UBC9 (Homo sapiens), P63279; in the data active means inhibition above about 50%, passing the limit was not always enough
# Target sequence (P63279 whole entry, looked up): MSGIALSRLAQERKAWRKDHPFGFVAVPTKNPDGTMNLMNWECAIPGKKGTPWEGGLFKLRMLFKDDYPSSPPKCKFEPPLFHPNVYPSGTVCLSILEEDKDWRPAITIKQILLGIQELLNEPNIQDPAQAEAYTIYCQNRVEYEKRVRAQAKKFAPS
# ZTA counter – ZTA (EBV) inhibition in EBNA-1 counter-screen; inhibition, % at 11 µM; P03206; actives 0.15% (n = 320,000); ZTA-DNA binding, fluorescence polarization; AID 2234; in the data active means inhibition above about 33%
# Target sequence (P03206 whole entry, looked up): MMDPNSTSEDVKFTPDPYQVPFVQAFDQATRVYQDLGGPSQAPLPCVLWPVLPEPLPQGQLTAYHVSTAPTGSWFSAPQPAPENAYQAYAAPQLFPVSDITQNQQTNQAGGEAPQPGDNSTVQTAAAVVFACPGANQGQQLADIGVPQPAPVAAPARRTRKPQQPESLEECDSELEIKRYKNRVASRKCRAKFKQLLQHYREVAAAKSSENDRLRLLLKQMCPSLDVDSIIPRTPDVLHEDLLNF
# EBNA-1 confirm – EBNA-1 DNA-binding inhibitors, retest, confirmation, biochemical, fluorescence polarization, triplicate; shares compounds with EBNA-1 inh; Recombinant EBNA-1 DBD, Cy5-DNA fluorescence polarization; inhibition, % at 14.8 µM; actives 35% (n = 830); AID 2292, 2010;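 active means mean inhibition across replicates above a set limit taken from the earlier primary screen, cut at about 28% in these data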;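 further: plate controls were EBNA-1 protein with DMSO for no effect and wells lacking EBNA-1 for full effect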
# ZTA counter trip – EBV Zta DNA binding inhibitors, counter-screen for EBNA-1 inhibitor project, biochemical, fluorescence polarization, triplicate; 830 tested, under 10 active; inhibition, % at 11.1 µM; shares compounds with EBNA-1 inh; Zta-ZRE DNA binding, Cy5 fluorescence polarization;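 active means mean inhibition over triplicates above a set limit taken from the primary EBNA-1 screen, cut at about 37% in these data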;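 further: purified full length Zta protein with Cy5 labeled ZRE DNA probe; 0% = Zta with DMSO and 100% = wells lacking Zta protein; inhibitors lower polarization by freeing the labeled DNA probe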
# Starred values were filed as active, the others as inactive; · = not tested or not shown; + = active, no number.
SMILES,core dimer inh,NS3 helicase inh,EBNA-1 inh,SUMO HTRF inh,ZTA counter,EBNA-1 confirm,ZTA counter trip
O=C(CSc1ncnc2c1oc1ccccc12)Nc1cccc(F)c1,-2,-1,34*,-8,-10,54*,9
O=C(Nc1cccc(S(=O)(=O)NC2=NCCCCC2)c1)c1cc(-c2ccco2)nc2ccccc12,69*,10,39*,81*,-1,18,-7
Cc1ccc(S(=O)(=O)CCC(=O)Nc2nnc(-c3cccs3)o2)cc1,2,·,4,·,10,·,·
Cc1ccc(NC2=C/C(=N/S(=O)(=O)c3cccs3)c3ccccc3C2=O)cc1,25,15,-19,6,-13,·,·
CC(NC(=O)CNC(=O)c1cccc(Cl)c1)c1ccccc1 (stereo not drawn),-2,-3,-15,16,-7,·,·
COCCn1cnnc1SCC(=O)Nc1cc(OC)c([N+](=O)[O-])cc1C,2,-10,+,0,20,-3,-5
CCc1cc(C(=O)N(CC(C)C)c2c(N)n(Cc3ccccc3)c(=O)[nH]c2=O)sc1C,3,·,33*,·,-1,22,-13
O=C(O)[C@H](Cc1ccccc1)Nc1ccc([N+](=O)[O-])cn1,13,-16,-3,12,-5,·,·
CC1CN(CCC(=O)Nc2ccccc2F)CC(C)O1 (stereo not drawn),1,0,5,5,1,·,·
Cc1ccccc1NC(=O)Cn1c(=O)n(Cc2ccccc2)c(=O)c2c(C)c(C)sc21,12,-7,37*,3,2,26,-4
CC(C)c1cc(=O)n2[nH]c(SCc3ccccc3)nc2n1,2,13,7,7,-2,·,·
COc1cccc(NC(=O)Nc2ccc(Br)cn2)c1,2,-9,24,18,8,·,·
COc1ccc(CNC(=O)CS(=O)(=O)Cc2nc(-c3ccc(OC)cc3)oc2C)cc1,-14,12,10,22,-8,·,·
CCOC(=O)C1CCN(c2nc(C)cc(C)c2C#N)CC1,-1,9,-1,1,-14,·,·
Cc1ccc(S(=O)(=O)N2CCOCC2)cc1NC(=O)CSc1nc2ccccc2c(=O)n1Cc1ccccc1,17,-24,33*,-14,-2,13,18
CCOC(=O)C1CCN(C(=O)Nc2ccc3c(c2)nc(C)n3C)CC1,6,-6,-6,12,-11,·,·
CCOC(=O)Cc1cc(=O)[nH]c(/N=C(\N)Nc2ccc(C)cc2C)n1,2,0,47*,-17,5,-2,0
CCOC(=O)c1oc2ccccc2c1NC(=O)c1ccc(S(=O)(=O)N2CCCC2)cc1,7,3,37*,19,-8,47*,0
COc1ccc(-c2cn(Cc3ccc(C(=O)c4ccccc4)cc3)nn2)cc1,8,-26,28*,-11,-19,0,15
O=C(CCN1C(=O)/C(=C\c2cccs2)SC1=S)NC1=NCCS1,3,-10,7,-3,8,·,·
O=C(CCc1nc2ccccc2c(=O)[nH]1)Nc1cccc(S(=O)(=O)N2CCOCC2)c1,2,·,-3,·,7,·,·
Cc1ccc(-n2c(SCC(=O)Nc3nccs3)nc3c(c2=O)SCC3)cc1,1,-3,39*,7,23,38*,-3
CCCCOc1ccc(C(=O)NCC(=O)NC2CCCCC2)cc1,·,·,·,·,2,·,·
O=C1[C@H]2[C@@H](/C=C/c3ccccc3)N3C(=O)CN(CCO)C(=O)[C@@]3(Cc3ccccc3)[C@H]2C(=O)N1c1ccccc1,-13,20,-11,-2,-19,·,·
O=C(c1ccc(F)cc1Cl)N(Cc1ccco1)C1CCS(=O)(=O)C1 (stereo not drawn),·,·,·,·,0,·,·
SMILES,core dimer inh,NS3 helicase inh,EBNA-1 inh,SUMO HTRF inh,ZTA counter,EBNA-1 confirm,ZTA counter trip
CN(Cc1ccccc1)S(=O)(=O)c1ccc(Cl)c(C(=O)NCc2ccc3c(c2)OCO3)c1,7,-4,37*,15,10,-8,4
O=C1COc2ccc(C(=O)COC(=O)C3CCN(S(=O)(=O)c4cccs4)CC3)cc2N1,3,-2,35*,0,16,18,-2
O=C(Cn1cnc2c(nnn2Cc2ccc(Cl)cc2)c1=O)OCc1ccccc1,8,-4,30*,10,2,12,7
O=S(=O)(NCc1ccccn1)c1cc(C(F)(F)F)ccc1Cl,-1,3,-3,-10,1,·,·
CCC1=NN2C(=N)/C(=C\c3cccn3-c3ccc(Cl)cc3)C(=O)N=C2S1,42,4,1,17,-7,·,·
Cc1occc1C(=O)N/N=C/c1cccc2ccccc12,-12,14,-8,8,2,·,·
CCOc1ccc(S(=O)(=O)N(CC)CC(=O)NCc2ccncc2)cc1,-5,2,-2,17,-2,·,·
CNC(=O)c1c(C)[nH]c(=S)c(C#N)c1-c1ccco1,3,19,4,14,7,·,·
COc1cccc(N2CCN(S(=O)(=O)c3ccc(-c4cnc(C5CC5)o4)cc3)CC2)c1,20,-14,91*,7,-5,84*,2
COc1ccccc1/C=c1\sc2nc(-c3ccccc3OC)nn2c1=O,4,24,3,-6,18,·,·
Cc1cccc(NC(=O)CN2C(=O)S/C(=C\c3ccc(-c4cccc(C(=O)O)c4C)o3)C2=O)c1,2,15,6,38,-10,·,·
CCN1CCN(S(=O)(=O)c2ccc(C(C)(C)C)cc2)CC1,-9,4,-11,-7,-8,·,·
CCOc1ccc2nc(SCC(=O)NNC(=O)c3ccco3)c(C)cc2c1,2,-16,57*,0,7,42*,2
CCOc1ccc(NC(=O)CN(C)C(=O)/C=C/c2ccc(S(=O)(=O)N3CCCCCC3)cc2)cc1OCC,6,·,33*,·,-1,14,4
CC(=O)c1ccc(NC(=S)NC(=O)Cc2ccc(Cl)cc2)cc1,2,-3,31*,-5,4,43*,-1
Cn1nccc1C(=O)N1CCCC(C(=O)c2cccc3ccccc23)C1 (stereo not drawn),-6,-3,40*,12,-5,-3,4
COCCNc1cnn(-c2ccccc2)c(=O)c1Cl,4,10,-1,3,-7,·,·
Cc1cc(NC(=O)CSc2nc3ccccc3c(=O)n2Cc2ccc(F)cc2)no1,0,1,57*,15,-2,23,14

# Screening data: PubChem, several laboratories
